From ChEMBL document CHEMBL1142894, “Preparation of 5-aryl-3-alkylthio-l,2,4-triazoles and corresponding sulfones with antiinflammatory-analgesic activity” (Bioorg Med Chem, 2007)
Calls of active or inactive are those of the source. No cut-off for these calls is given here.

Experiments:
Mus musculus [1] = experiment: Inhibition of carrageenan-induced paw edema in Swiss albino mouse at 50 mg/kg, po after 360 mins relative to control; type: functional; conditions: 6 h
Method in brief: (§1)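 Mice, n = 6 per group. Test agent given orally as a suspension in 0.5% sodium CMC in distilled water; controls received vehicle only. Afterwards, 0.5 mg/25 ll carrageenan in saline (154 mM NaCl) injected subplantar into the right hind paw, saline into the left. Right-minus-left footpad thickness measured by dial gauge caliper every 90 min for 6 h. Inhibition is relative to vehicle-control group means.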

Mus musculus [2] = experiment: Inhibition of p-benzoquinone-induced writhing in Swiss albino mouse at 50 mg/kg, po relative to control; type: functional
Method in brief: (§2)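 Mice, n = 6 per group, dosed orally with a suspension in 0.5% sodium CMC. 60 min later, 0.1 ml/10 g of 2.5% […] p-benzoquinone in distilled water given ip. Abdominal writhes counted per animal for 15 min, starting 5 min after injection. Expressed as % change in mean writhing count versus vehicle controls.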

Mus musculus [3] = experiment: Inhibition of carrageenan-induced paw edema in Swiss albino mouse at 100 mg/kg, po after 360 mins relative to control; type: functional; conditions: 6 h
Method in brief: (§3)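 Oral dosing in 0.5% CMC; vehicle to controls. Then carrageenan (0.5 mg/25 ll, freshly suspended in 154 mM saline) injected into the right hind paw subplantar tissue; saline into the left paw. Right-left footpad thickness difference measured by dial gauge calliper every 90 min over 6 h. Inhibition % is relative to vehicle control. n = 6; mean ± SEM.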

Mus musculus [4] = experiment: Inhibition of carrageenan-induced paw edema in Swiss albino mouse at 50 mg/kg, po after 270 mins relative to control; type: functional; conditions: 4.5 h; method in brief: as §1
Mus musculus [5] = experiment: Inhibition of carrageenan-induced paw edema in Swiss albino mouse at 100 mg/kg, po after 180 mins relative to control; type: functional; conditions: 3 h; method in brief: as §3
Mus musculus [6] = experiment: Inhibition of carrageenan-induced paw edema in Swiss albino mouse at 50 mg/kg, po after 180 mins relative to control; type: functional; conditions: 3 h; method in brief: as §3
Mus musculus [7] = experiment: Analgesic activity against p-benzoquinone-induced abdominal constriction in Swiss albino mouse assessed as number of writhings at 100 mg/kg, po; type: functional, Abdomen
Method in brief: (§4)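 Test samples given orally in 0.5% CMC; vehicle to controls. 60 min later, 2.5% (v/v) p-benzoquinone in distilled water, 0.1 ml/10 g, given i.p. Mice housed singly; writhes counted for 15 min starting 5 min after injection. Activity is % change from vehicle controls. n = 6; mean ± SEM.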

Mus musculus [8] = experiment: Antiinflammatory activity against carrageenan-induced paw edema in Swiss albino mouse assessed as swelling thickness at 100 mg/kg, po after 270 mins; type: functional; method in brief: as §3
Mus musculus [9] = experiment: Antiinflammatory activity against carrageenan-induced paw edema in Swiss albino mouse assessed as swelling thickness at 50 mg/kg, po after 270 mins; type: functional; method in brief: as §3
Mus musculus [10] = experiment: Acute toxicity in Swiss albino mouse assessed as lethal effect at 50 mg/kg/day, po after 72 hrs; type: organism-based; set-up: route oral; conditions: in vivo
Method in brief: (§5)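 Oral single dose suspended in 0.5% carboxymethylcellulose, given after a 24 h fast; food and water returned 1 h after dosing. Vehicle-only controls. Mice observed at 1 h, then once daily for 72 h, for toxic signs and mortality.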

Mus musculus [11] = experiment: Analgesic activity against p-benzoquinone-induced abdominal constriction in Swiss albino mouse assessed as number of writhings at 200 mg/kg, po; type: functional, Abdomen; method in brief: as §4
Mus musculus [12] = experiment: Antiinflammatory activity against carrageenan-induced paw edema in Swiss albino mouse assessed as swelling thickness at 50 mg/kg, po after 180 mins; type: functional; method in brief: as §3
Mus musculus [13] = experiment: Antiinflammatory activity against carrageenan-induced paw edema in Swiss albino mouse assessed as swelling thickness at 200 mg/kg, po after 90 mins; type: functional; method in brief: as §3
Mus musculus [14] = experiment: Inhibition of carrageenan-induced paw edema in Swiss albino mouse at 50 mg/kg, po after 90 mins relative to control; type: functional; conditions: 1.5 h; method in brief: as §1
Mus musculus [15] = experiment: Antiinflammatory activity against carrageenan-induced paw edema in Swiss albino mouse assessed as swelling thickness at 100 mg/kg, po after 360 mins; type: functional; method in brief: as §3
Mus musculus [16] = experiment: Antiinflammatory activity against carrageenan-induced paw edema in Swiss albino mouse assessed as swelling thickness at 50 mg/kg, po after 90 mins; type: functional; method in brief: as §3
Mus musculus [17] = experiment: Inhibition of carrageenan-induced paw edema in Swiss albino mouse at 25 mg/kg, po after 180 mins relative to control; type: functional; conditions: 3 h; method in brief: as §3
Mus musculus [18] = experiment: Acute toxicity in Swiss albino mouse assessed as lethal effect at 200 mg/kg/day, po after 72 hrs; type: organism-based; set-up: route oral; conditions: in vivo; method in brief: as §5
Mus musculus [19] = experiment: Analgesic activity against p-benzoquinone-induced abdominal constriction in Swiss albino mouse assessed as number of writhings at 50 mg/kg, po; type: functional, Abdomen; method in brief: as §4
Mus musculus [20] = experiment: Antiinflammatory activity against carrageenan-induced paw edema in Swiss albino mouse assessed as swelling thickness at 25 mg/kg, po after 270 mins; type: functional; method in brief: as §3
Mus musculus [21] = experiment: Antiinflammatory activity against carrageenan-induced paw edema in Swiss albino mouse assessed as swelling thickness at 25 mg/kg, po after 90 mins; type: functional; method in brief: as §3
Mus musculus [22] = experiment: Analgesic activity against p-benzoquinone-induced abdominal constriction in Swiss albino mouse assessed as number of writhings at 25 mg/kg, po; type: functional, Abdomen; method in brief: as §4
Mus musculus [23] = experiment: Inhibition of p-benzoquinone-induced writhing in Swiss albino mouse at 25 mg/kg, po relative to control; type: functional; method in brief: as §2
Mus musculus [24] = experiment: Inhibition of carrageenan-induced paw edema in Swiss albino mouse at 25 mg/kg, po after 270 mins relative to control; type: functional; conditions: 4.5 h; method in brief: as §3
Mus musculus [25] = experiment: Inhibition of carrageenan-induced paw edema in Swiss albino mouse at 200 mg/kg, po after 180 mins relative to control; type: functional; conditions: 3 h; method in brief: as §3
Mus musculus [26] = experiment: Inhibition of carrageenan-induced paw edema in Swiss albino mouse at 100 mg/kg, po after 90 mins relative to control; type: functional; conditions: 1.5 h; method in brief: as §3
Mus musculus [27] = experiment: Antiinflammatory activity against carrageenan-induced paw edema in Swiss albino mouse assessed as swelling thickness at 200 mg/kg, po after 270 mins; type: functional; method in brief: as §3
Mus musculus [28] = experiment: Inhibition of carrageenan-induced paw edema in Swiss albino mouse at 100 mg/kg, po after 270 mins relative to control; type: functional; conditions: 4.5 h; method in brief: as §3
Mus musculus [29] = experiment: Acute toxicity in Swiss albino mouse assessed as lethal effect at 25 mg/kg/day, po after 72 hrs; type: organism-based; set-up: route oral; conditions: in vivo; method in brief: as §5
Mus musculus [30] = experiment: Antiinflammatory activity against carrageenan-induced paw edema in Swiss albino mouse assessed as swelling thickness at 25 mg/kg, po after 180 mins; type: functional; method in brief: as §3
Mus musculus [31] = experiment: Antiinflammatory activity against carrageenan-induced paw edema in Swiss albino mouse assessed as swelling thickness at 200 mg/kg, po after 360 mins; type: functional; method in brief: as §3
Mus musculus [32] = experiment: Inhibition of carrageenan-induced paw edema in Swiss albino mouse at 200 mg/kg, po after 90 mins relative to control; type: functional; conditions: 1.5 h; method in brief: as §3
Mus musculus [33] = experiment: Inhibition of p-benzoquinone-induced writhing in Swiss albino mouse at 200 mg/kg, po relative to control; type: functional; method in brief: as §2
Mus musculus [34] = experiment: Antiinflammatory activity against carrageenan-induced paw edema in Swiss albino mouse assessed as swelling thickness at 100 mg/kg, po after 180 mins; type: functional; method in brief: as §3
Mus musculus [35] = experiment: Gastric-ulcerogenic effect in Swiss albino mouse assessed as lesions at 50 mg/kg, po; type: functional, organism-based; set-up: dose 50 mg/kg
Method in brief: (§6)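 Mice killed under deep ether anesthesia 3 h after the writhing test; the oral dose in 0.5% CMC was the one used in that test. Stomachs removed, opened along the great curvature and examined under a dissecting microscope for lesions or bleeding. Reported as ratio of ulceration; n = 6.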

Mus musculus [36] = experiment: Antiinflammatory activity against carrageenan-induced paw edema in Swiss albino mouse assessed as swelling thickness at 100 mg/kg, po after 90 mins; type: functional; method in brief: as §3
Mus musculus [37] = experiment: Antiinflammatory activity against carrageenan-induced paw edema in Swiss albino mouse assessed as swelling thickness at 200 mg/kg, po after 180 mins; type: functional; method in brief: as §3
Mus musculus [38] = experiment: Inhibition of carrageenan-induced paw edema in Swiss albino mouse at 200 mg/kg, po after 270 mins relative to control; type: functional; conditions: 4.5 h; method in brief: as §3
Mus musculus [39] = experiment: Inhibition of p-benzoquinone-induced writhing in Swiss albino mouse at 100 mg/kg, po relative to control; type: functional; method in brief: as §2
Mus musculus [40] = experiment: Inhibition of carrageenan-induced paw edema in Swiss albino mouse at 200 mg/kg, po after 360 mins relative to control; type: functional; conditions: 6 h; method in brief: as §3
Mus musculus [41] = experiment: Inhibition of carrageenan-induced paw edema in Swiss albino mouse at 25 mg/kg, po after 360 mins relative to control; type: functional; conditions: 6 h; method in brief: as §3
Mus musculus [42] = experiment: Antiinflammatory activity against carrageenan-induced paw edema in Swiss albino mouse assessed as swelling thickness at 25 mg/kg, po after 360 mins; type: functional; method in brief: as §3
Mus musculus [43] = experiment: Inhibition of carrageenan-induced paw edema in Swiss albino mouse at 25 mg/kg, po after 90 mins relative to control; type: functional; conditions: 1.5 h; method in brief: as §3
Mus musculus [44] = experiment: Gastric-ulcerogenic effect in Swiss albino mouse assessed as lesions at 25 mg/kg, po; type: functional, organism-based; set-up: dose 25 mg/kg; method in brief: as §6
Mus musculus [45] = experiment: Antiinflammatory activity against carrageenan-induced paw edema in Swiss albino mouse assessed as swelling thickness at 50 mg/kg, po after 360 mins; type: functional; method in brief: as §3
Mus musculus [46] = experiment: Acute toxicity in Swiss albino mouse assessed as lethal effect at 100 mg/kg/day, po after 72 hrs; type: organism-based; set-up: route oral; conditions: in vivo; method in brief: as §5

## CS(=O)(=O)c1nc(-c2ccccc2Cl)n[nH]1
Mus musculus [1]
  inhibition in vivo at 50 mg/kg: 36.8%
Mus musculus [2]
  inhibition in vivo at 50 mg/kg: 40.9%
Mus musculus [3]
  inhibition in vivo at 100 mg/kg: 35.3%
Mus musculus [4]
  inhibition in vivo at 50 mg/kg: 33.5%
Mus musculus [5]
  inhibition in vivo at 100 mg/kg: 24.3%
Mus musculus [6]
  inhibition in vivo at 50 mg/kg: 30.6%
Mus musculus [7]
  Activity: 32.2
Mus musculus [8]
  Activity: 41.3 10^-2mm
Mus musculus [9]
  Activity: 43.1 10^-2mm
Mus musculus [10]
  Activity: Non-toxic
Mus musculus [11]
  Activity: 45.3
Mus musculus [12]
  Activity: 41.2 10^-2mm
Mus musculus [13]
  Activity: 49.8 10^-2mm
Mus musculus [14]
  inhibition in vivo at 50 mg/kg: 26.5%
Mus musculus [15]
  Activity: 44.5 10^-2mm
Mus musculus [16]
  Activity: 39.1 10^-2mm
Mus musculus [17]
  inhibition in vivo at 25 mg/kg: 4.2%
Mus musculus [18]
  Activity: Non-toxic
Mus musculus [19]
  Activity: 30.4
Mus musculus [20]
  Activity: 60.2 10^-2mm
Mus musculus [21]
  Activity: 49.1 10^-2mm
Mus musculus [22]
  Activity: 40.1
Mus musculus [23]
  inhibition in vivo at 25 mg/kg: 21.9%
Mus musculus [24]
  inhibition in vivo at 25 mg/kg: 7.1%
Mus musculus [25]
  inhibition in vivo at 200 mg/kg: 8.1%
Mus musculus [26]
  inhibition in vivo at 100 mg/kg: 21.9%
Mus musculus [27]
  Activity: 59.8 10^-2mm
Mus musculus [28]
  inhibition in vivo at 100 mg/kg: 29.8%
Mus musculus [29]
  Activity: Non-toxic
Mus musculus [30]
  Activity: 56.9 10^-2mm
Mus musculus [31]
  Activity: 65.1 10^-2mm
Mus musculus [32]
  inhibition in vivo at 200 mg/kg: 6.4%
Mus musculus [33]
  inhibition in vivo at 200 mg/kg: 11.9%
Mus musculus [34]
  Activity: 39 10^-2mm
Mus musculus [35]
  Activity: Active
Mus musculus [36]
  Activity: 35 10^-2mm
Mus musculus [37]
  Activity: 54.6 10^-2mm
Mus musculus [38]
  inhibition in vivo at 200 mg/kg: 7.7%
Mus musculus [39]
  inhibition in vivo at 100 mg/kg: 31.9%
Mus musculus [40]
  inhibition in vivo at 200 mg/kg: 9.6%
Mus musculus [41]
  inhibition in vivo at 25 mg/kg: 6.8%
Mus musculus [42]
  Activity: 67.1 10^-2mm
Mus musculus [43]
  inhibition in vivo at 25 mg/kg: 7.7%
Mus musculus [44]
  Activity: Active
Mus musculus [45]
  Activity: 45.5 10^-2mm
Mus musculus [46]
  Activity: Non-toxic
